Laboratory results from ChEMBL document CHEMBL4004831, “Naphthalene diimide-polyamine hybrids as antiproliferative agents: Focus on the architecture of the polyamine chains” (Eur J Med Chem, 2017).
One block for each molecule: values may come before it.

Legend:
[1] = system: NCI/ADR-RES; test: Growth inhibition of human NCI-ADR-RES cells incubated for 48 hrs by sulforhodamine B assay; type: functional
[2] = system: NCI-H226; test: Growth inhibition of human NCI-H226 cells incubated for 48 hrs by sulforhodamine B assay; type: functional; conditions: NCI-H226, 48 h
[3] = system: HCT-116; test: Growth inhibition of human HCT116 cells incubated for 48 hrs by sulforhodamine B assay; type: functional; conditions: HCT-116, 48 h
[4] = system: SN12C; test: Growth inhibition of human SN12C cells incubated for 48 hrs by sulforhodamine B assay; type: functional
[5] = system: NCI-H23; test: Growth inhibition of human NCI-H23 cells incubated for 48 hrs by sulforhodamine B assay; type: functional; conditions: NCI-H23, 48 h
[6] = system: SK-OV-3; test: Growth inhibition of human SKOV3 cells incubated for 48 hrs by sulforhodamine B assay; type: functional; conditions: SK-OV-3, 48 h
[7] = system: ACHN; test: Growth inhibition of human ACHN cells incubated for 48 hrs by sulforhodamine B assay; type: functional
[8] = system: SR; test: Growth inhibition of human SR cells incubated for 48 hrs by sulforhodamine B assay; type: functional
[9] = system: A549; test: Growth inhibition of human A549/ATCC cells incubated for 48 hrs by sulforhodamine B assay; type: functional; conditions: A549, 48 h
[10] = system: HT-29; test: Growth inhibition of human HT-29 cells incubated for 48 hrs by sulforhodamine B assay; type: functional; conditions: HT-29, 48 h
[11] = system: OVCAR-8; test: Growth inhibition of human OVCAR8 cells incubated for 48 hrs by sulforhodamine B assay; type: functional; conditions: OVCAR-8, 48 h
[12] = system: HOP-62; test: Growth inhibition of human HOP62 cells incubated for 48 hrs by sulforhodamine B assay; type: functional; conditions: HOP-62, 48 h
[13] = system: NCI-H522; test: Growth inhibition of human NCI-H522 cells incubated for 48 hrs by sulforhodamine B assay; type: functional; conditions: NCI-H522, 48 h
[14] = system: BT-549; test: Growth inhibition of human BT549 cells incubated for 48 hrs by sulforhodamine B assay; type: functional; conditions: BT-549, 48 h
[15] = system: UO-31; test: Growth inhibition of human UO31 cells incubated for 48 hrs by sulforhodamine B assay; type: functional; conditions: UO-31, 48 h
[16] = system: M14; test: Growth inhibition of human M14 cells incubated for 48 hrs by sulforhodamine B assay; type: functional; conditions: M14, 48 h
[17] = system: SW-620; test: Growth inhibition of human SW620 cells incubated for 48 hrs by sulforhodamine B assay; type: functional; conditions: SW-620, 48 h
[18] = system: SNB-19; test: Growth inhibition of human SNB19 cells incubated for 48 hrs by sulforhodamine B assay; type: functional; conditions: SNB-19, 48 h
[19] = system: KM12; test: Growth inhibition of human KM12 cells incubated for 48 hrs by sulforhodamine B assay; type: functional; conditions: KM12, 48 h
[20] = system: SF-295; test: Growth inhibition of human SF295 cells incubated for 48 hrs by sulforhodamine B assay; type: functional; conditions: SF-295, 48 h
[21] = system: MCF7; test: Growth inhibition of human MCF7 cells incubated for 48 hrs by sulforhodamine B assay; type: functional; conditions: MCF7, 48 h
[22] = system: LOX IMVI; test: Growth inhibition of human LOXIMVI cells incubated for 48 hrs by sulforhodamine B assay; type: functional
[23] = system: U-251; test: Growth inhibition of human U251 cells incubated for 48 hrs by sulforhodamine B assay; type: functional; conditions: U-251, 48 h
[24] = system: OVCAR-3; test: Growth inhibition of human OVCAR3 cells incubated for 48 hrs by sulforhodamine B assay; type: functional; conditions: OVCAR-3, 48 h
[25] = system: UACC-62; test: Growth inhibition of human UACC62 cells incubated for 48 hrs by sulforhodamine B assay; type: functional; conditions: UACC-62, 48 h
[26] = system: OVCAR-4; test: Growth inhibition of human OVCAR4 cells incubated for 48 hrs by sulforhodamine B assay; type: functional; conditions: OVCAR-4, 48 h
[27] = system: MDA-MB-435; test: Growth inhibition of human MDA-MB-435 cells incubated for 48 hrs by sulforhodamine B assay; type: functional; conditions: MDA-MB-435, 48 h
[28] = system: TK-10; test: Growth inhibition of human TK10 cells incubated for 48 hrs by sulforhodamine B assay; type: functional; conditions: TK-10, 48 h
[29] = system: K562; test: Growth inhibition of human K562 cells incubated for 48 hrs by sulforhodamine B assay; type: functional; conditions: K562, 48 h
[30] = system: DU-145; test: Growth inhibition of human DU145 cells incubated for 48 hrs by sulforhodamine B assay; type: functional; conditions: DU-145, 48 h
[31] = system: A498; test: Growth inhibition of human A498 cells incubated for 48 hrs by sulforhodamine B assay; type: functional; conditions: A498, 48 h
[32] = system: OVCAR-5; test: Growth inhibition of human OVCAR5 cells incubated for 48 hrs by sulforhodamine B assay; type: functional; conditions: OVCAR-5, 48 h
[33] = system: NCI-H460; test: Growth inhibition of human NCI-H460 cells incubated for 48 hrs by sulforhodamine B assay; type: functional; conditions: NCI-H460, 48 h
[34] = system: Malme-3M; test: Growth inhibition of human MALME-3M cells incubated for 48 hrs by sulforhodamine B assay; type: functional
[35] = Stabilization of 5'Dabcyl/3'FAM labeled duplex DNA (unknown origin) assessed as increase in melting temperature at 2.5 uM pretreated for 5 mins at 30 degreeC followed by 5 mins incubation at 95 degreeC by fluorescence assay
Outline: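 FRET melting in LiP buffer (10 mM LiOH, 50 mM KCl, pH 7.0 with H3PO4), ex 488 nm, em 520 nm. Samples were held 5 min at 30 °C, heated at 1 °C/min to 95 °C, held 5 min, then re-annealed. Tm came from first derivatives; ΔTm = shift with ligand at 2.5; at least three runs.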

[36] = system: SK-MEL-5; test: Growth inhibition of human SK-MEL-5 cells incubated for 48 hrs by sulforhodamine B assay; type: functional; conditions: SK-MEL-5, 48 h
[37] = system: HOP-92; test: Growth inhibition of human HOP92 cells incubated for 48 hrs by sulforhodamine B assay; type: functional; conditions: HOP-92, 48 h
[38] = system: SF-268; test: Growth inhibition of human SF268 cells incubated for 48 hrs by sulforhodamine B assay; type: functional; conditions: SF-268, 48 h
[39] = system: HCC 2998; test: Growth inhibition of human HCC2998 cells incubated for 48 hrs by sulforhodamine B assay; type: functional; conditions: HCC 2998, 48 h
[40] = system: PC-3; test: Growth inhibition of human PC3 cells incubated for 48 hrs by sulforhodamine B assay; type: functional; conditions: PC-3, 48 h
[41] = system: MDA-MB-468; test: Growth inhibition of human MDA-MB-468 cells incubated for 48 hrs by sulforhodamine B assay; type: functional; conditions: MDA-MB-468, 48 h
[42] = system: IGROV-1; test: Growth inhibition of human IGROV1 cells incubated for 48 hrs by sulforhodamine B assay; type: functional; conditions: IGROV-1, 48 h
[43] = system: UACC-257; test: Growth inhibition of human UACC257 cells incubated for 48 hrs by sulforhodamine B assay; type: functional; conditions: UACC-257, 48 h
[44] = system: SNB-75; test: Growth inhibition of human SNB75 cells incubated for 48 hrs by sulforhodamine B assay; type: functional; conditions: SNB-75, 48 h
[45] = system: MDA-MB-231; test: Growth inhibition of human MDA-MB-231 cells incubated for 48 hrs by sulforhodamine B assay; type: functional; conditions: MDA-MB-231, 48 h

GI50 [2]: 928 nM
GI50 [3]: 315 nM
GI50 [5]: 356 nM
GI50 [6]: 2110 nM
GI50 [7]: 747 nM
GI50 [9]: 581 nM
GI50 [10]: 309 nM
GI50 [11]: 288 nM
GI50 [13]: 180 nM
GI50 [14]: 1710 nM
GI50 [17]: 262 nM
GI50 [21]: 200 nM
GI50 [23]: 328 nM
GI50 [24]: 262 nM
GI50 [26]: 160 nM
GI50 [27]: 213 nM
GI50 [29]: 301 nM
GI50 [30]: 693 nM
GI50 [32]: 2030 nM
GI50 [33]: 311 nM
ΔTm [35]: 6.7 °C
GI50 [36]: 156 nM
GI50 [39]: 296 nM
GI50 [40]: 564 nM
GI50 [41]: 133 nM
GI50 [45]: 435 nM
SMILES: COc1ccccc1CNCCCN1C(=O)c2ccc3c4c(ccc(c24)C1=O)C(=O)N(CCCNCCCCNCCCN)C3=O
GI50 [1]: 2040 nM
GI50 [4]: 319 nM
GI50 [8]: 325 nM
GI50 [12]: 664 nM
GI50 [15]: 2680 nM
GI50 [16]: 645 nM
GI50 [18]: 579 nM
GI50 [19]: 340 nM
GI50 [20]: 1080 nM
GI50 [22]: 300 nM
GI50 [25]: 364 nM
GI50 [28]: 422 nM
GI50 [31]: 1340 nM
GI50 [34]: 241 nM
GI50 [37]: 687 nM
GI50 [38]: 338 nM
GI50 [42]: 360 nM
GI50 [43]: 176 nM
GI50 [44]: 752 nM

GI50 [2]: 1780 nM
GI50 [3]: 394 nM
GI50 [5]: 1340 nM
GI50 [6]: 2670 nM
GI50 [7]: 1660 nM
GI50 [9]: 1760 nM
GI50 [10]: 1310 nM
GI50 [11]: 421 nM
GI50 [13]: 1570 nM
GI50 [14]: 1660 nM
GI50 [17]: 442 nM
GI50 [21]: 302 nM
GI50 [23]: 1590 nM
GI50 [24]: 301 nM
GI50 [26]: 257 nM
GI50 [27]: 196 nM
GI50 [29]: 1090 nM
GI50 [30]: 1380 nM
GI50 [32]: 1950 nM
GI50 [33]: 524 nM
ΔTm [35]: 6.7 °C
GI50 [36]: 246 nM
GI50 [39]: 1860 nM
GI50 [40]: 1660 nM
GI50 [41]: 406 nM
GI50 [45]: 1590 nM
SMILES: COc1ccccc1CNCCCN1C(=O)c2ccc3c4c(ccc(c24)C1=O)C(=O)N(CCCN)C3=O
GI50 [1]: 2900 nM
GI50 [4]: 1170 nM
GI50 [8]: 167 nM
GI50 [12]: 1240 nM
GI50 [15]: 1500 nM
GI50 [16]: 1060 nM
GI50 [18]: 1510 nM
GI50 [19]: 1620 nM
GI50 [20]: 1430 nM
GI50 [22]: 526 nM
GI50 [25]: 369 nM
GI50 [28]: 1640 nM
GI50 [31]: 1540 nM
GI50 [34]: 366 nM
GI50 [37]: 2100 nM
GI50 [38]: 1230 nM
GI50 [42]: 1000 nM
GI50 [43]: 424 nM
GI50 [44]: 1580 nM
